Compounds with a hit are over-represented: about 4% of the library has one in this group of screens.
NTR1 ag: agonists of human NTR1, primary screen, imaging, U2OS cells, beta-arrestin-GFP, high content; NTR1-U2OS beta-arrestin-GFP spot imaging, agonist mode; activation, % at 20 µM; actives 0.17% (n = 330,000); AID 493036, 2011;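 active means activation at or above 40% of the spot to cytoplasm intensity ratio, with at least 20 cells analyzed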
TAAR1 agonist: human TAAR1 agonists, primary screen, Fluo-8 calcium fluorescence, CHO RD-HGA16 cells; vehicle wells 0%, saturating PEA agonist 100%; actives 0.99% (n = 360,000); Trace amine-associated receptor 1 (Homo sapiens), Q96RJ0; activation, % at 3 µM;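 active means activation above the mean activation of all test compounds in the run plus 3 SD, cut at about 38% in these data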
Target sequence (Q96RJ0 whole entry, looked up): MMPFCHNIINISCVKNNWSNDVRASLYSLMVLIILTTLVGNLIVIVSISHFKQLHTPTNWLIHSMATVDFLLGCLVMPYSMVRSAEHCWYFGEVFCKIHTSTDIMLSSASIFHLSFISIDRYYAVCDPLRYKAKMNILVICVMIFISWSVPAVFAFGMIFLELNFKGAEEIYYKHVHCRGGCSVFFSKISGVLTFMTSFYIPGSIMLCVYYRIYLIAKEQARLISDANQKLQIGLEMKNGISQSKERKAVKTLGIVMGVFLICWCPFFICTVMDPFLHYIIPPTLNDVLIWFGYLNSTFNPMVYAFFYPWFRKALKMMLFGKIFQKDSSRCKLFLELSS
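Benchmarks: low control DMSO, high control PEA (EC100); System: CHO RD-HGA16 cells carrying human TAAR1 plus Gα16; Detection: Fluo-8 fluorescence, 5 s baseline then 140 s kinetic read; Schedule: 17-24 h plating, Fluo-8 75 min 37 °C, 30 min RT; Read-out basis: % activation from peak over basal fluorescence ratio, DMSO-to-PEA scaled.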
CHO parental Ca: ATP-evoked calcium signal inhibitors, parental CHO, primary screen, counter-screen for OX1R antagonist project, cell-based, fluorescence, Fluo-8 calcium dye; parental CHO-K1, ATP-induced calcium, Fluo-8 fluorescence; inhibition, % at 5.6 µM; actives 0.63% (n = 330,000);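 active means inhibition above that plate's mean sample inhibition plus 3 SD, cut at about 26% in these data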
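Test system: untransfected parental CHO cell line. Compound: one dose, 5.6 µM nominal. Detection: intracellular calcium via Fluo-8 no-wash fluorescent dye. Measure: % inhibition. Benchmarks: ATP-challenged DMSO wells low, unchallenged DMSO wells high.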
OX1R antag-1: OX1R (HCRTR1) antagonists, primary screen, fluorescence, CHO/OX1R cells, Fluo-8 calcium, orexin A; Fluo-8 calcium fluorescence; Orexin/Hypocretin receptor type 1 (Homo sapiens), O43613; AID 434989, 2010; inhibition, % at 5 µM; actives 0.43% (n = 330,000);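 active means inhibition above its plate's threshold, mean inhibition of all tested compounds on the plate plus 3 SD, cut at about 37% in these data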
TAAR1 antag: human TAAR1 antagonists, primary screen, Fluo-8 calcium fluorescence, CHO RD-HGA16 cells; Trace amine-associated receptor 1 (Homo sapiens), Q96RJ0; actives 1.5% (n = 360,000); AID 624466, 2012; inhibition, % at 3 µM; antagonist;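 active means inhibition above a per-plate cutoff, the mean inhibition of test compounds on that plate plus 3 SD, cut at about 49% in these data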
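Assay system: CHO-derived RD-HGA16 cells stably expressing human TAAR1 plus Gα16. Timing: 140 s kinetic read after compound, 140 s after agonist. Technique: kinetic Fluo-8 calcium fluorescence measurement. Measure: % inhibition of agonist calcium response.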
OX1R antag-2: antagonists of human orexin 1 receptor (OX1R); Orexin/Hypocretin receptor type 1 (Homo sapiens), O43613; OX1R-expressing cells, FRET antagonist read-out; inhibition, % at 6.6 µM; actives 1.8% (n = 330,000); AID 485270, 2010; in the data active means inhibition mostly above about 38%, no sharp cut-off; inactive means mostly below about 40%
Numbers stand for hits; 0 = inactive; - = no result shown.

SMILES	NTR1 ag	TAAR1 agonist	CHO parental Ca	OX1R antag-1	TAAR1 antag	OX1R antag-2
N#Cc1ccccc1NC(=O)CN(Cc1ccccc1)Cc1ccccc1	0	0	0	0	0	0
CCOCCCNC(=O)C(c1ccc(OC)cc1)N(Cc1ccc2c(c1)OCO2)C(=O)c1ccccn1 (stereo not given)	0	0	0	0	0	0
c1csc(CSc2nc3ccccc3s2)c1	0	0	0	0	0	0
Nc1[nH]c(C(=O)c2ccc(Cl)cc2)c(-c2ccc(Br)cc2)c1C(=O)NCCc1c[nH]c2ccccc12	-	0	-	-	0	-
O=C(CSc1nnc(Cc2csc(Nc3cccc(Cl)c3)n2)o1)N1CCc2ccccc21	0	0	0	0	51	0
O=C(Nc1ccc(F)cc1)Nc1cccc(Br)c1	0	0	76	61	0	58
CCCCc1c(-c2ccccc2OC)ncn1Cc1ccc(Cl)cc1Cl	-	0	-	-	0	-
CC1CS(=O)(=O)CCN1N=Cc1ccc([N+](=O)[O-])o1 (stereo not given)	0	0	0	0	0	53
O=C(NCCCN1CCCC1=O)c1c(O)nc2ccccn2c1=O	0	0	0	0	0	0
Cc1cc(Cl)c(S(=O)(=O)N2CCSCC2)cc1OCC(=O)NC1CCCCC1	0	0	0	0	54	0
Cc1cccc(C(=O)Nc2ccc(C(=O)/C=C/c3ccncc3)cc2)c1	0	0	0	0	60.2	0
COc1cc(-c2nc3ccccc3nc2-c2ccc(O)c(OC)c2)ccc1O	0	0	0	0	53	0
C=CCN=C1NC(c2ccccc2)C(C(=O)OC)=C(C)N1Cc1ccccc1C(F)(F)F (stereo not given)	-	0	-	-	0	-
O=[N+]([O-])c1ccc(N2CCCCC2)nc1	0	0	0	0	0	0
Cc1cc(C(=O)NC2CCCc3c2cnn3-c2ccc(C(C)(C)C)cc2)nn1C (stereo not given)	0	0	50.8	0	0	0
CC(Oc1ccccc1)C(=O)N1CCN=C1SCc1ccccc1F (stereo not given)	0	0	40	0	0	0
COc1ccc(-c2ccccc2)cc1NC(=O)[C@@H]1O[C@H](CO)[C@@H](O)[C@H]1O	-	0	-	-	0	-
COc1ccc(S(=O)(=O)N2CC=C(c3ccccc3)CC2)cc1OC	-	0	-	-	0	-
N#Cc1c(NC(=O)c2ccccc2Cl)n(Cc2ccccc2)c2nc3ccccc3nc12	-	0	0	0	0	0
CCCCCC(=O)NNC(=S)NC(=O)c1ccc([N+](=O)[O-])cc1	0	0	0	0	0	69.7
COc1cc(C(CCN2CCOCC2)c2c(OC)cc(OC)c3c(-c4ccccc4)cc(=O)oc23)cc(OC)c1OC (stereo not given)	0	0	0	0	0	0
O=C(Nc1ccccc1)Nc1ncc([N+](=O)[O-])s1	0	0	-	-	0	-
CC(C)(C)c1ccc(-n2ncc3c2CCCC3NC(=O)C2(C(N)=O)CC2)cc1 (stereo not given)	0	0	42.9	0	0	0
CCOC(=O)c1c(-c2ccc(OC)cc2)nc2nonc2c1N	0	0	0	0	0	0
Cc1ccc(C(=O)NCC(=O)NCC(=O)OCc2ccc(Oc3ccc([N+](=O)[O-])cc3)cc2)cc1	0	0	45.8	59.3	0	0
O=C(O)CCNc1cc(N2CCN(C(=O)c3ccco3)CC2)c2noc3c2c1C(=O)c1ccccc1-3	0	0	0	0	0	76.3
NC(CCc1ccccc1)c1csc(NC(=O)Nc2cccc(Cl)c2)n1 (stereo not given)	-	39	-	-	0	-

Screening results deposited in PubChem BioAssay by several laboratories.
